Consider 36 compounds from ChEMBL document CHEMBL1133980, “New inhibitors of the thioredoxin-thioredoxin reductase system based on a naphthoquinone spiroketal natural product lead” (Bioorg Med Chem Lett, 2001).

For test [1], the target named is T1, Thioredoxin reductase (Homo sapiens, UniProt Q16881+Q9NNW7+Q86VQ6). The test is described as follows: Inhibition of thioredoxin reductase. Type of test: protein assay. The gist of the method:
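Human placental TrxR (final 1.0 μM) in HEPES pH 7.2/EDTA buffer was added to diluted compound. Reaction started with NADPH (final 1 mM) and DTNB (final 10 mM) at 37 °C. A405 for DTNB reduction read every 10 s and initial rates taken. IC50 from five concentrations (0.1–50 μM).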

For test [2], the target named is T1, Thioredoxin reductase. Put plainly: Inhibition of thioredoxin-1/thioredoxin reductase system. The test is classed as functional. The gist of the method:
(§1)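 Insulin reduction by human placental TrxR plus recombinant human Trx-1 (final 1.0 μM TrxR, 0.8 μM Trx-1) in 100 mM HEPES pH 7.2, 5 mM EDTA with 1 mM NADPH and 2.5 mg/mL bovine insulin, 30 min, 37 °C. Stopped with 6 M guanidine-HCl/Tris pH 8.0/10 mM DTNB; A405 read. IC50 from five concentrations (0.1–50 μM).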

Test [3] has as its system MDA-MB-231. The test is described as follows: Ability to inhibit the growth of MDA-MB-231 cell line. The note with it: Homo sapiens. The test is classed as functional, cell-based. The gist of the method:
(§2)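 MCF-7 (ER+, p53 replete) and MDA-MB-231 (ER−, p53 deficient) human breast cancer cells were seeded at 4000/well and left to attach overnight. They were then exposed to compound (0.1–30 μM) or 0.1% DMSO vehicle for 72 h. Medium was changed to serum-free medium with 0.1% MTT, incubated 3 h in the dark, and cell number read at 540 nm.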

Test [4] concerns MCF7. The test is described as follows: Ability to inhibit the growth of MCF-7 cell line. Particulars: Homo sapiens. Type of test: functional, cell-based. The gist of the method: as §2
Test [5] in a line: Compound was tested for its ability to inhibit thioredoxin-1/thioredoxin reductase system. Further details: species or system Homo sapiens. A digest of the protocol:
as §1

The term IC50 denotes the concentration at which inhibition is half-maximal. Low readings indicate greater potency, high ones weaker potency. Take `O=C1C=CC2(Oc3cccc4cccc(c34)O2)c2cccc(OCc3ccc(-c4cccc(C(F)(F)F)c4)o3)c21`: the IC50 in test [1] was more than 50 µM; in test [2] it was 42.4 µM; in test [3], 5.2 µM; in test [4], 5.5 µM.

Take `COc1cccc2c1C(=O)C=CC21OCCCO1`: the IC50 in test [1] is more than 50 µM; in test [2] it was 40.2 µM; in test [3] it was 5 µM; in test [4], 4.4 µM.

For the compound `O=C1C=CC2(Oc3cccc4cccc(c34)O2)c2cccc(OCc3ccc(Cl)cc3)c21`, the IC50 in test [1] was more than 50 µM; in test [2] it was more than 50 µM; in test [3], 8 µM; in test [4] it was more than 10 µM.

`C/C=C(\C)COc1cccc2c1C(=O)C=CC21Oc2cccc3cccc(c23)O1`: the IC50 in test [2] was more than 50 µM; in test [3], 5.3 µM; in test [4], 4.3 µM.

In the case of `O=C1C=CC2(Oc3cccc4cccc(c34)O2)c2cccc(OCc3ccccn3)c21`, the IC50 in test [1] is more than 50 µM; in test [2], 41.8 µM; in test [3] it was 2.8 µM; in test [4] it was 2 µM.

Turning to `O=C1C=CC2(Oc3cccc4cccc(c34)O2)c2cccc(OCc3ccc(-c4cccc(Cl)c4)o3)c21`, the IC50 in test [1] was more than 50 µM; in test [2], more than 50 µM; in test [3], more than 10 µM; in test [4] it was more than 10 µM.

For `C=C(C)COc1cccc2c1C(=O)C=CC21Oc2cccc3cccc(c23)O1`, the IC50 was more than 50 µM in test [1], 4.8 µM in test [2], 8.2 µM in test [3] and 7.8 µM in test [4].

`C/C=C/COc1cccc2c1C(=O)C=CC21Oc2cccc3cccc(c23)O1`: the IC50 in test [2] is more than 50 µM; in test [3] it was 2.9 µM; in test [4], 1.3 µM.

On to `O=C1C=CC2(Oc3cccc4cccc(c34)O2)c2cccc(OCc3ccco3)c21`, for which the IC50 was more than 50 µM in test [2], 2.5 µM in test [3] and 1.1 µM in test [4].

For the compound `O=C1C=CC2(Oc3cccc4cccc(c34)O2)C23OC12CCCC3=O` (configuration not stated), the results for the IC50 in test [2], in test [3] and in test [4] were 44 µM, 3.4 µM and 1.3 µM, respectively.

As to `O=C1[C@@H]2O[C@@H]2C2(Oc3cccc4cccc(c34)O2)[C@@]23O[C@@]12CCCC3=O`, the IC50 in test [2] was more than 50 µM; in test [3] it was 8.2 µM; in test [4], 4.6 µM.

`O=C1C=CC2(Oc3cccc4cccc(c34)O2)c2cccc(OCc3ccncc3)c21`: the IC50 in test [1] is more than 50 µM; in test [2], more than 50 µM; in test [3], 7.3 µM; in test [4] it was 8 µM.

Turning to `O=C1C=CC2(Oc3cccc4cccc(c34)O2)c2cccc(OCc3ccc(Br)cc3)c21`, the IC50 in test [1] was more than 50 µM; in test [2], more than 50 µM; in test [3], 9.3 µM; in test [4], more than 10 µM.

As to `O=C1C=CC2(Oc3cccc4cccc(c34)O2)c2cccc(OCc3cccnc3)c21`, the IC50 in test [1] was more than 50 µM; in test [2], more than 50 µM; in test [3], 1.4 µM; in test [4] it was 1.5 µM.

On to `O=C1C=CC2(Oc3cccc4cccc(c34)O2)c2cccc(O)c21`, for which the IC50 in test [1] turned out to be 12 µM; in test [2], 0.35 µM; in test [3], 2.4 µM; in test [4] it was 1 µM.

Consider `C=CCOc1cccc2c1C(=O)C=CC21Oc2cccc3cccc(c23)O1`, for which the IC50 was more than 50 µM in test [1], 23.2 µM in test [2], 2.7 µM in test [3] and 2 µM in test [4].

In the case of `CC/C=C/CCOc1cccc2c1C(=O)C=CC21Oc2cccc3cccc(c23)O1`, the IC50 is more than 50 µM in test [2], 9.2 µM in test [3] and more than 30 µM in test [4].

As for `O=C1C=CC2(Oc3cccc4cccc(c34)O2)c2cccc(OCc3ccc(-c4ccccc4C(F)(F)F)o3)c21`, the IC50 is more than 50 µM in test [1], more than 50 µM in test [2], 4.9 µM in test [3] and 5 µM in test [4].

In the case of `COc1cccc(COc2cccc3c2C(=O)C=CC32Oc3cccc4cccc(c34)O2)c1`, the values for the IC50 in test [2], in test [3] and in test [4] were more than 50 µM, 2.7 µM and 2.3 µM, respectively.

Take `CC(C)=CCOc1cccc2c1C(=O)C=CC21Oc2cccc3cccc(c23)O1`: the IC50 in test [2] was more than 50 µM; in test [3] it was 3.6 µM; in test [4] it was 2 µM.

Turning to `O=C1C=CC2(Oc3cccc4cccc(c34)O2)c2cccc(OCCc3ccccc3)c21`, the IC50 was more than 50 µM in test [2], 4.6 µM in test [3] and 3.9 µM in test [4].

Turning to `O=C1C=CC2(Oc3cccc4cccc(c34)O2)C2=C1CCCC2=O`, the IC50 in test [2] stood at 2.1 µM; in test [3], 6.4 µM; in test [4] it was 3.8 µM.

Regarding `O=C1C=CC2(Oc3cccc4cccc(c34)O2)C2=C1[C@@H](O)C1C3C=CC(C3)C1[C@H]2O` (some centres not stated), the IC50 in test [2] came to 8 µM; in test [3] it was 2.1 µM; in test [4] it was 1.3 µM.

On to `O=C1C=C[C@H](O)[C@@]23O[C@@]12C1(Oc2cccc4cccc(c24)O1)[C@@H]1O[C@@H]1[C@@H]3O`, for which the IC50 in test [1] was 13.5 µM; in test [2] it was 4.5 µM; in test [3], 2 µM; in test [4], 1.5 µM.

`O=C1C=CC2(Oc3cccc4cccc(c34)O2)c2cccc(OCc3ccc(-c4ccccc4Cl)o3)c21`: the IC50 in test [1] is more than 50 µM; in test [2], more than 50 µM; in test [3], more than 10 µM; in test [4], more than 10 µM.

On to `O=C1C=CC2(Oc3cccc4cccc(c34)O2)c2cccc(OC/C=C/c3ccccc3)c21`, for which the IC50 is more than 50 µM in test [2], 7.5 µM in test [3] and 7.9 µM in test [4].

Consider `O=C1C=CC2(Oc3cccc4cccc(c34)O2)c2cccc(OCc3ccoc3)c21`, for which the IC50 is more than 50 µM in test [1], 23.2 µM in test [2], 2 µM in test [3] and 2 µM in test [4].

For `CC(C)=CCC/C(C)=C/COc1cccc2c1C(=O)C=CC21Oc2cccc3cccc(c23)O1`, the IC50 in test [3] was 2 µM; in test [4], 4.6 µM; in test [5] it was more than 50 µM.

For the compound `CCCCCCOc1cccc2c1C(=O)C=CC21Oc2cccc3cccc(c23)O1`, the IC50 is more than 50 µM in test [2], 13.6 µM in test [3] and 13.4 µM in test [4].

With `O=C1CCCC2=C1C1(Oc3cccc4cccc(c34)O1)C1OC1C2=O` (configuration not stated), the IC50 came to 12.2 µM in test [2], 23 µM in test [3] and 4.6 µM in test [4].

On to `O=C1[C@@H]2O[C@@H]2C2(Oc3cccc4cccc(c34)O2)[C@]23O[C@]12CCCC3=O`, for which the IC50 amounted to 13.5 µM in test [2], 2.9 µM in test [3] and 2.8 µM in test [4].

Regarding `O=C1C=CC2(OCCO2)c2cccc(O)c21`, the IC50 in test [1] came to 8.8 µM; in test [2], 3.4 µM; in test [3], 4.3 µM; in test [4], 4.2 µM.

For the compound `O=C1C=CC2(Oc3cccc4cccc(c34)O2)c2cccc(OCc3ccc(-c4ccc(Br)cc4)o3)c21`, the IC50 in test [1] was 20.1 µM; in test [2], 10.2 µM; in test [3], 7.8 µM; in test [4] it was 5.7 µM.

With `C/C=C(/C)COc1cccc2c1C(=O)C=CC21Oc2cccc3cccc(c23)O1`, the values for the IC50 in test [2], in test [3] and in test [4] were more than 50 µM, 4.5 µM and 1.9 µM, respectively.

Regarding `C#CCOc1cccc2c1C(=O)C=CC21Oc2cccc3cccc(c23)O1`, the IC50 was more than 50 µM in test [1], 13.4 µM in test [2], 4.7 µM in test [3] and 4.3 µM in test [4].

As to `COc1ccc(COc2cccc3c2C(=O)C=CC32Oc3cccc4cccc(c34)O2)cc1`, the IC50 in test [1] is more than 50 µM; in test [2] it was more than 50 µM; in test [3], 2.2 µM; in test [4] it was 0.7 µM.
